Shown are actives, neighbours in structure and some others; about 2.9% of the full set was active somewhere.
Runt-CBFb FRET: Runt domain-CBFb interaction inhibition | Cerulean-Runt/Venus-CBFb FRET ratio 530/480, 1 h | inhibition, % at 20 µM | 220,000 compounds, 0.46% hits | AID 1496 | Q01196+Q13951;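 active = inhibition over about 50% at 20 µM in the single-dose screen, limit read from the data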
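Doses: 20 µM compound in 1% DMSO | Material: Cerulean-labeled Runt domain protein | Amount: Each fluorescent fusion protein 100 nM | Schedule: Two 1 h room-temperature incubations shielded from light | Measured by: FRET fluorescence | Evaluation: Loss of energy transfer signal | Controls: Unlabeled CBFb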
Wee1 stabilizer: human Wee1 degradation inhibition, primary screen. P30291. 220,000 compounds, 1.2% hits. AID 1321. reporter increase, % at 5 µM. HeLa Luc-Wee1K328M stability, luciferase luminescence; 100% = proteasome inhibitor MG132 effect;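 active = activation above the mean of all tested compounds plus 3 SD, set per screening run, cut at about 8.8% in these data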;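 also: cells exposed to compound for 20 h before luminescence read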
proKLK7 act: activators of human kallikrein-7 zymogen; 370,000 compounds, 0.9% hits; P49862; purified proKLK7, EDANS-DABCYL substrate fluorescence; 100% is mature enzyme control, 0% vehicle; activation, % at 7 µM; AID 652039;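 active = activation above the mean of all tested compounds plus 3 SD, computed per campaign excluding outliers beyond control limits, cut at about 13% in these data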
Target sequence (P49862 whole entry, looked up): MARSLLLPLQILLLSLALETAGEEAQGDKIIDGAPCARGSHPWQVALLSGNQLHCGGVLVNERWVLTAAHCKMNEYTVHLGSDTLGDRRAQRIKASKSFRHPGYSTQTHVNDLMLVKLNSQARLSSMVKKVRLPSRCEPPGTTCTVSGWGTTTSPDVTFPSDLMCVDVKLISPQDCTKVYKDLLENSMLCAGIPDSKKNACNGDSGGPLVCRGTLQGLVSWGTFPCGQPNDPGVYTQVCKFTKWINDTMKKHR
AI-2 QS mod: modulates the Vibrio harveyi AI-2 quorum sensing system | 300,000 compounds, 0.4% hits | activity change, % at 7.5 µM | AID 2094 | Vibrio harveyi JMH597 AI-2 luminescence/OD600 ratio, 9 h; active compounds read low; strain lacks LuxN and CqsS sensors; 0 = neutral-control median; in the data active = activity change below about -75%, passing the limit was not always enough; inconclusive = no clear call, values can overlap the other calls;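 also: luminescence divided by OD600 gain over 9 h not by final OD600 alone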
Runt-SMMHC FRET: blocks binding of human RUNX1 Runt domain to CBFb-SMMHC; Q01196+Q13951; Cerulean-Runt/Venus-CBFb-SMMHC FRET ratio 530/480, 1 h; inhibition, % at 20 µM; 220,000 compounds, 0.74% hits; AID 1434;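 active = mean inhibition across duplicate retests at 20 µM reaching about 50%, limit read from the data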;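 also: inhibitors lower the FRET ratio by blocking Runt binding to CBFb-SMMHC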
RanGTP-Impb inh: inhibitors of RanGTP-importin-beta interaction, primary screen, biochemical, FRET, CFP-Ran, YFP-importin-beta, homogeneous. inhibition, % (no concentration beside the values). cell-free CFP-Ran/YFP-importin-beta FRET ratio. 300,000 compounds, 1.1% hits;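 active = more than half of the replicate wells show a fall in the fluorescence ratio signal beyond about 16%, limit read from the data, passing the limit was not always enough; inconclusive = exactly half of the replicate wells pass the set limit; inactive = fewer than half of replicates pass the limit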
RUNX1 CBFb TR: disrupts human RUNX1 Runt domain binding to CBFb; shares compounds with Runt-CBFb FRET; TR-FRET RUNX1 Runt domain-CBFb binding; inhibition, % at 20 µM; 480 compounds, 20% hits; in the data active = inhibition above about 40%
Large screens that a line does not name were inactive (follow-up assays come after a bar, where shown).

O=C(CN1CCN(c2ccccc2)CC1)Nc1cccc(C(F)(F)F)c1	Runt-CBFb FRET 59 | RUNX1 CBFb TR inactive
FC(F)Oc1ccc(-c2csc(NNC3=NCCCCC3)n2)cc1	Runt-CBFb FRET 55 | RUNX1 CBFb TR inactive
Cc1ccc(CSc2ccc(-c3ccco3)nn2)cc1	Runt-CBFb FRET 56, AI-2 QS mod -86 | RUNX1 CBFb TR inactive
CCOC(=O)C1=C(C)N(c2ccc(OC)cc2)C(=O)/C1=C\c1ccc(O)c(OCC)c1	Runt-CBFb FRET 65 | RUNX1 CBFb TR inactive
Cc1cccc(C(=O)NC(C(=O)Nc2cccc(S(=O)(=O)N3CCCC3)c2)C(C)C)c1 (configuration not stated)	none (no result: Runt-CBFb FRET, Wee1 stabilizer, AI-2 QS mod, Runt-SMMHC FRET, RanGTP-Impb inh)
COc1ccc(OC)c2c1C(=O)C(Cl)=C(Cl)C2=O	Runt-CBFb FRET 68, Runt-SMMHC FRET 66 | RUNX1 CBFb TR inactive
CC(/C=N\NC(=O)CN1CCN(S(=O)(=O)c2ccc(C)cc2)CC1)=C\c1ccccc1	none
O=c1c(/C=N/N2CCOCC2)c(C(F)(F)F)[nH]n1-c1ccccc1	none
Nc1c(C(=O)NCCN2CCOCC2)c2nc3ccccc3nc2n1CCc1ccccc1F	Runt-CBFb FRET 70, Runt-SMMHC FRET 61, RanGTP-Impb inh 93 | RUNX1 CBFb TR inactive
COc1ccc(CCn2c(=N)c(C(=O)N3CCN(C)CC3)cc3c(=O)n4ccccc4nc32)cc1	Runt-CBFb FRET 65, Runt-SMMHC FRET 124 | RUNX1 CBFb TR inactive
CCOC(=O)c1ccc(N=Cc2cnc(N)nc2N)cc1	none (no result: Runt-CBFb FRET, Wee1 stabilizer, AI-2 QS mod, Runt-SMMHC FRET, RanGTP-Impb inh)
COC(C[C@H](O)CC(=O)[C@H](C)OCc1ccccc1)OC	none (no result: Wee1 stabilizer)
CCN1C[C@@H]2[C@@H]3C(=O)N(C)C(=O)[C@@H]3[C@](CC)(C1=O)N2C(=O)c1ccc(C)cc1	none (no result: Runt-CBFb FRET, Wee1 stabilizer, AI-2 QS mod, Runt-SMMHC FRET, RanGTP-Impb inh)
CC(=N[C@@H]1CCCC[C@H]1N=C(C)c1ccccc1O)c1ccccc1O	none
COc1ccc(CN2C(=O)c3ccnn3CC2(C)c2nnnn2-c2c(C)cccc2C)cc1 (configuration not stated)	none (no result: Runt-CBFb FRET, Wee1 stabilizer, AI-2 QS mod, Runt-SMMHC FRET, RanGTP-Impb inh)
CN(C)CC#Cc1cccc(-c2nc(C(=O)O)cc3c2[C@@H](CCO)N(S(=O)C(C)(C)C)C3)c1 (some centres not stated)	none (no result: Runt-CBFb FRET, Wee1 stabilizer, AI-2 QS mod, Runt-SMMHC FRET, RanGTP-Impb inh)
O=C(c1cnn2c(C(F)(F)F)cc(-c3cccs3)nc12)N1CCOCC1	none
N#CC1=C(N)Oc2cc(N)ccc2C1c1ccc(F)cc1 (configuration not stated)	Runt-CBFb FRET 73, Runt-SMMHC FRET 86, RanGTP-Impb inh 76 | RUNX1 CBFb TR inactive
CC1CCc2cc(F)ccc2N1C(=O)c1ccc2c(c1)OCO2 (configuration not stated)	none
COC(=O)C1=C(C(=O)OC)[C@@H]2N(C)c3ccc(OC)cc3[C@@]23C[C@@H](C(=O)OC)N(C(=O)COCc2ccccc2)C3=N1	none (no result: Runt-CBFb FRET, Wee1 stabilizer, Runt-SMMHC FRET)
Cc1ccc(Cn2cnc3ccccc32)cc1	Runt-CBFb FRET 54 | RUNX1 CBFb TR inactive
CCCn1nc(NC(=O)c2cccs2)c2cc3cccc(C)c3nc21	Runt-CBFb FRET 64, Runt-SMMHC FRET 85, RanGTP-Impb inh 95 | RUNX1 CBFb TR inactive
COc1cc(N2C(=O)C=CC2=O)c(OC)cc1Cl	Runt-CBFb FRET 64, AI-2 QS mod -92, Runt-SMMHC FRET 70, RanGTP-Impb inh inconclusive | RUNX1 CBFb TR inactive
COc1ccc2[nH]c(C(=O)N(C)c3ccc(F)cc3F)cc2c1	none
Cc1ccccc1N=Cc1cc2c(cc1O)OC(N)=C(C#N)C2c1ccccc1 (configuration not stated)	Runt-CBFb FRET 71, Runt-SMMHC FRET 109, RanGTP-Impb inh 30 | RUNX1 CBFb TR inactive
Clc1ccc(CSc2ccc(-c3ccco3)nn2)cc1	Runt-CBFb FRET 56 | RUNX1 CBFb TR 52
COc1cc(C(=O)NCC2CCCO2)ccc1OCc1ccc(Cl)cc1Cl (configuration not stated)	none (no result: Runt-CBFb FRET, Wee1 stabilizer, Runt-SMMHC FRET)
O=C(CSc1nnc(C2CC2)n1Cc1ccco1)NCC(F)(F)F	none
CCOC(=O)N/N=C/c1c(F)c(F)c(F)c(F)c1F	Runt-CBFb FRET 50 (no result: RanGTP-Impb inh) | RUNX1 CBFb TR inactive
CCN(CC(=O)NC1CCS(=O)(=O)C1)S(=O)(=O)c1ccccc1Cl (configuration not stated)	none (no result: Runt-CBFb FRET, Wee1 stabilizer, Runt-SMMHC FRET)
Cc1cc(N2CCOCC2)c2c(N)c(C)cc(C)c2n1	Runt-CBFb FRET 62 (no result: AI-2 QS mod, RanGTP-Impb inh) | RUNX1 CBFb TR inactive
